In brackets after ≈: the same amount, converted by molar mass.
Key:
[1] = target: Cell division cycle 7-related protein kinase (Homo sapiens, UniProt O00311); assay: Inhibition of human Cdc7 assessed as inhibition of rate of phosphorylation of Mcm2 protein
A2780 = assay: Antiproliferative activity against human A2780 cells after 72 hrs by luciferase based assay; format: functional, cell-based
[2] = target: Cyclin-dependent kinase 9 (Homo sapiens, UniProt P50750); assay: Inhibition of CDK9
[3] = AUC (0 to infinity) in nu/nu mouse at 10 mg/kg, iv administered as single dose; format: ADME, organism-based; parameters: dose 10 mg/kg, route intravenous, time infinity; conditions: plasma
Procedure, shortened: (§1)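 Single iv or oral dose in 5% dextrose to overnight-fasted animals. Nu/Nu mice: males, 3 per route, saphenous bleeds to 24 h. Han-Wistar rats: males, 3 per route, jugular bleeds to 24 h. Beagle dogs: 2 per sex, iv and po crossover 2 weeks apart, jugular bleeds to 48 h. Plasma by LC/MS/MS; noncompartmental parameters, AUC by linear trapezoid with extrapolation.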

[4] = Half life in nu/nu mouse at 10 mg/kg, po administered as single dose; format: ADME, organism-based; parameters: dose 10 mg/kg, route oral; conditions: in vivo; procedure, shortened: as §1
[5] = Cmax in nu/nu mouse at 10 mg/kg, po administered as single dose; format: ADME, organism-based; parameters: dose 10 mg/kg, route oral; conditions: in vivo; procedure, shortened: as §1
[6] = AUC (0 to infinity) in nu/nu mouse at 10 mg/kg, po administered as single dose; format: ADME, organism-based; parameters: time infinity, dose 10 mg/kg, route oral; conditions: plasma; procedure, shortened: as §1
[7] = Clearance in nu/nu mouse at 10 mg/kg, iv administered as single dose; format: ADME, organism-based; parameters: dose 10 mg/kg, route intravenous; conditions: in vivo; procedure, shortened: as §1
[8] = Solubility in pH 7.0 buffer
[9] = Oral bioavailability in nu/nu mouse at 10 mg/kg administered as single dose; format: ADME, organism-based; conditions: in vivo
Procedure, shortened: (§2)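 Overnight-fasted male Nu/Nu mice got a single 10 mg/kg dose in 5% dextrose, iv or po, three mice per route. Saphenous blood was drawn at 0.083 (iv) or 0.25 (po), 0.5, 1, 6 and 24 h. Plasma was assayed by LC/MS/MS and analysed noncompartmentally. Tmax is the observed peak time, Vss = CL·MRT, and F is the ratio of dose-normalized AUC∞ po/iv.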

[10] = Metabolic stability in human hepatocytes expressing CYP3A4 assessed as drug remaining after 1 hr; format: ADME, cell-based, Hepatocyte; conditions: read-out: Stability
[11] = Volume of distribution at steady state in nu/nu mouse at 10 mg/kg, iv administered as single dose; format: ADME, organism-based; parameters: dose 10 mg/kg, route intravenous; conditions: in vivo, read-out: Vdss; procedure, shortened: as §2
[12] = Tmax in nu/nu mouse at 10 mg/kg, po administered as single dose; format: ADME, organism-based; parameters: dose 10 mg/kg, route oral; conditions: in vivo; procedure, shortened: as §2
[13] = Half life in nu/nu mouse at 10 mg/kg, iv administered as single dose; format: ADME, organism-based; parameters: dose 10 mg/kg, route intravenous; conditions: in vivo; procedure, shortened: as §1
[14] = Cmax in nu/nu mouse at 10 mg/kg, iv administered as single dose; format: ADME, organism-based; parameters: dose 10 mg/kg, route intravenous; conditions: in vivo; procedure, shortened: as §1
Hepatocyte = assay: Metabolic stability in rat hepatocytes assessed as intrinsic clearance at 1 uM; format: cell-based; conditions: Liver

Cell division cycle 7-related protein kinase, sequence (O00311 whole entry): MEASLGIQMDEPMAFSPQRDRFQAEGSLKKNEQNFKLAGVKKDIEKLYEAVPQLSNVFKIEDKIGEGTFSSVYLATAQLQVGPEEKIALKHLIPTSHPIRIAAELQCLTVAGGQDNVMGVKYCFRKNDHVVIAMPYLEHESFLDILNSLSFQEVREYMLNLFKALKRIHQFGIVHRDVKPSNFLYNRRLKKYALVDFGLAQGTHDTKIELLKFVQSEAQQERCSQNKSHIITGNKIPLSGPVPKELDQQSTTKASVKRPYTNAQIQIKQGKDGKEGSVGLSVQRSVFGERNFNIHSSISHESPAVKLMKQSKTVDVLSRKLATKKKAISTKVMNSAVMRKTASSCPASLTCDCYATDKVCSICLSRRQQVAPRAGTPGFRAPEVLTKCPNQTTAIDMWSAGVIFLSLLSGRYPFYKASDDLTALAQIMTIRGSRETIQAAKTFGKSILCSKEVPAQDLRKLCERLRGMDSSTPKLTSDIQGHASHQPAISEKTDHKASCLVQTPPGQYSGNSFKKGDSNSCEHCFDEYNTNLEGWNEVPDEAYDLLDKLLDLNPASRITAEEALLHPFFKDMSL
Cyclin-dependent kinase 9, sequence (P50750 whole entry): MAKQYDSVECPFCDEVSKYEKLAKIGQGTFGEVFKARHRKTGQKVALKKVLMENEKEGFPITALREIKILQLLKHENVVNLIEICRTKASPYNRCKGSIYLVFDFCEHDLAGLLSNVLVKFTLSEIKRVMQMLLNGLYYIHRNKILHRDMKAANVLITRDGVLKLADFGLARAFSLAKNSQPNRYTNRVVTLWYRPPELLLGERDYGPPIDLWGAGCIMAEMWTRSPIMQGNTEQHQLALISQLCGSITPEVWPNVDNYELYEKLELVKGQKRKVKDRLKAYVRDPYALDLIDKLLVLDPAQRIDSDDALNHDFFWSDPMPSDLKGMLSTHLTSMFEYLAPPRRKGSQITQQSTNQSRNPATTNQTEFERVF

SMILES	IC50 [1]	IC50 (A2780; Homo sapiens, A2780, 72 h)	other results
CC1(C)Cc2[nH]c(-c3ccncc3)cc2C(=O)N1	32 nM	1200 nM	–
O=C1NCC(C2CCC2)c2[nH]c(-c3ccncc3)cc21 (stereo not given)	3 nM	500 nM	–
O=C1N[C@@H](COCc2ccccc2)Cc2[nH]c(-c3ccncc3)cc21	44 nM	4800 nM	–
O=C1NC(C2CC2)Cc2[nH]c(-c3ccncc3)cc21 (stereo not given)	5 nM	1300 nM	–
CC(C)C1Cc2[nH]c(-c3ccnc(N)n3)cc2C(=O)N1 (stereo not given)	12 nM	1300 nM	–
CC(C)CC1Cc2[nH]c(-c3ccncc3)cc2C(=O)N1 (stereo not given)	3 nM	800 nM	–
Nc1nccc(-c2cc3c([nH]2)C[C@H](COCc2ccccc2)NC3=O)n1	52 nM	3000 nM	–
CC1Cc2[nH]c(-c3ccnc(N)n3)cc2C(=O)N1 (stereo not given)	–	3900 nM	–
CC1(C)CNC(=O)c2cc(-c3ccncc3)[nH]c21	–	200 nM	–
CCC1CNC(=O)c2cc(-c3ccnc(N)n3)[nH]c21 (stereo in doubt; 86-1) [listing 1 of 2 here]	–	–	CL (mL.min-1.kg-1) (Hepatocyte): 5
CC(C)CC1Cc2[nH]c(-c3ccnc(N)n3)cc2C(=O)N1 (stereo not given)	8 nM	1600 nM	–
CC1CNC(=O)c2cc(-c3ccncc3)[nH]c21 (stereo not given)	10 nM	600 nM	–

More lines, main results first:

IC50 [1]	IC50 (A2780; Homo sapiens, A2780, 72 h)	SMILES	other results
4 nM	–	CC(C)C1CNC(=O)c2cc(-c3ccnc(N)n3)[nH]c21 (stereo in doubt; 87)	IC50 (A2780; a2780): 400 nM
3 nM	600 nM	Nc1nccc(-c2cc3c([nH]2)C(CCF)CNC3=O)n1 (stereo not given)	–
5 nM	200 nM	CCC1(CC)CNC(=O)c2cc(-c3ccnc(N)n3)[nH]c21	–
12 nM	–	Nc1nccc(-c2cc3c([nH]2)C(CCC(F)(F)F)CNC3=O)n1 (stereo in doubt; 93-1)	IC50 [2]: 218 nM; IC50 (A2780; a2780): 1000 nM
11 nM	–	Nc1nccc(-c2cc3c([nH]2)C(CCC(F)(F)F)CNC3=O)n1 (stereo in doubt; 93-2)	AUC(0-inf) [3]: 5.3 µM·h; half-life [4]: 102 min; Cmax [5]: 800 nM; IC50 [2]: 395 nM; AUC(0-inf) [6]: 1.7 µM·h; clearance [7]: 88.3 mL/min/kg; solubility [8]: 195 µM (≈ 63.4 µg/mL); bioavailability [9]: 31%; remaining at 1 h [10]: 94%; Vd [11]: 1.5 L/kg; Tmax [12]: 19.8 min; half-life [13]: 54 min; IC50 (A2780; a2780): 300 nM; Cmax [14]: 13.6 µM
11 nM	–	Nc1nccc(-c2cc3c([nH]2)C(C2CCC2)CNC3=O)n1 (stereo in doubt; 88-1)	IC50 [2]: 83 nM; IC50 (A2780; a2780): 1300 nM
4 nM	1100 nM	Nc1nccc(-c2cc3c([nH]2)C(CCO)CNC3=O)n1 (stereo not given)	–
4 nM	–	CCC1CNC(=O)c2cc(-c3ccnc(N)n3)[nH]c21 (stereo in doubt; 86-1) [listing 2 of 2 here]	AUC(0-inf) [3]: 4.9 µM·h; half-life [4]: 78 min; Cmax [5]: 2700 nM; IC50 [2]: 73 nM; AUC(0-inf) [6]: 3.6 µM·h; clearance [7]: 125 mL/min/kg; solubility [8]: > 225 µM; bioavailability [9]: 74%; remaining at 1 h [10]: 99%; Vd [11]: 1.5 L/kg; Tmax [12]: 20.4 min; half-life [13]: 12 min; Cmax [14]: 12.6 µM
5 nM	–	Nc1nccc(-c2cc3c([nH]2)C(C2CCC2)CNC3=O)n1 (stereo in doubt; 88)	IC50 (A2780; a2780): 300 nM
–	1700 nM	Nc1nccc(-c2cc3c([nH]2)CCNC3=O)n1	IC50 [2]: 29 nM
19 nM	3000 nM	Nc1nccc(-c2cc3c([nH]2)C(c2ccccc2)CNC3=O)n1 (stereo not given)	–
